Calls of active or inactive are those of the source. The calls are words filed in the database; no cut-off is given here.
Key:
TIG-3 [1] = test: Cytoprotective activity against H2O2-induced oxidative stress in human TIG3 cells assessed as increase in full length PARP level at 0.3 uM pretreated with H2O2 for 2 hrs followed by compound addition by immunoblot analysis; format: functional, cell-based
Outline: (§1)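 TIG-3 cells stressed with H2O2 (500 μM, 2 h), then recovered in medium containing 0.3 or 0.6 μM compound. Lysed in NP40 buffer; 10−20 μg protein immunoblotted for pAkt Ser473, p-p38 Thr180/Tyr182, p-p44/42 Thr202/Tyr204, β-catenin, survivin, Bcl-2 or full-length PARP-1. Triplicate experiments.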

TIG-3 [2] = test: Cytotoxicity against human TIG3 cells assessed as cell death at 1 uM after 48 hrs relative to control; format: cell-based; conditions: tig-3, 48 h
Outline: (§2)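 Normal human fibroblasts (TIG-3, WI38) exposed to serially increasing compound concentrations (0.15 to 50 μM) for 48 or 72 h. Viability scored against untreated control. Triplicate experiments.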

WI-38 [3] = test: Cytotoxicity against human WI38 cells assessed as cell death at 1 uM after 48 hrs relative to control; format: cell-based; conditions: wi-38, 48 h; outline: as §2
TIG-3 [4] = test: Cytotoxicity against human TIG3 cells assessed as inhibition of colony formation at 0.1 to 0.3 uM by crystal violet staining based assay; format: cell-based; conditions: tig-3, 0.3 µM
Outline: (§3)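 Cells seeded at 500 per well and grown about 2 weeks in compound-supplemented medium, with medium changed every fourth day. Colonies fixed, stained and counted. Triplicate; Student's t test.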

WI-38 [5] = test: Cytotoxicity against human WI38 cells assessed as inhibition of colony formation at 0.1 to 0.3 uM by crystal violet staining based assay; format: cell-based; conditions: wi-38, 0.3 µM; outline: as §3
TIG-3 [6] = test: Cytotoxicity against human TIG3 cells assessed as cell death at 0.6 uM; format: cell-based; conditions: tig-3, 0.6 µM
Outline: (§4)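 Phase-contrast microscopy of morphology of control and treated normal human TIG-3 fibroblasts.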

TIG-3 [7] = test: Cytotoxicity against human TIG3 cells assessed as induction of morphological changes at 0.3 to 1.5 uM after 48 hrs by phase contrast microscopy; format: cell-based; conditions: tig-3, 48 h; outline: as §4
TIG-3 [8] = test: Cytotoxicity against human TIG3 cells assessed as decrease in ROS generation at 1.5 to 3 uM after 48 hrs; format: cell-based; conditions: tig-3, 48 h
TIG-3 [9] = test: Cytotoxicity against human TIG3 cells assessed as induction of senescence at 64 population doubling at 0.1 uM; format: cell-based; conditions: tig-3, 0.1 µM
TIG-3 [10] = test: Induction of oxidative stress against human TIG3 cells assessed as increase in CARF mRNA levels by RT-PCR analysis; format: cell-based
Outline: (§5)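 Total RNA from treated TIG-3 cells; cDNA from 2 μg RNA; PCR 95 °C 10 min, 30 cycles (95 °C 45 s, 58 °C 1 min, 72 °C 45 s), 72 °C 10 min; products on 0.8% agarose, band densitometry; three independent experiments.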

TIG-3 [11] = test: Induction of oxidative stress in human TIG3 cells assessed as increase in GADD45alpha mRNA levels by RT-PCR analysis; format: cell-based; outline: as §5
TIG-3 [12] = test: Effect on mortalin expression level in human TIG3 cells at 0.3 to 3 uM by immuno fluorescence analysis; format: ADME, cell-based; conditions: tig-3, 3 µM
Outline: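 Methanol-fixed (chilled absolute methanol) TIG-3 fibroblasts treated with Wi-A or 3βmWi-A; immunofluorescence staining with antibodies, imaged by epifluorescence microscopy; signal quantitated from three independent experiments.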

TIG-3 [13] = test: Decrease in keap1 expression level in human TIG3 cells at 0.3 to 3 uM by immunoblot analysis; format: ADME, cell-based; conditions: tig-3, 3 µM
Outline: (§6)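 TIG-3 cells treated with compound, lysed in NP40 buffer (centrifuged 20 min, 4 °C); 10−20 μg protein immunoblotted for indicated proteins; band quantitation from three independent experiments, Student's t or Mann−Whitney test.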

TIG-3 [14] = test: Decrease in Nrf2 expression level in human TIG3 cells at 0.3 to 3 uM by immunoblot analysis; format: ADME, cell-based; conditions: tig-3, 3 µM; outline: as §6
TIG-3 [15] = test: Induction of oxidative stress in human TIG3 cells assessed as increase in CARF expression level at 0.6 uM by immunoblot analysis; format: cell-based; conditions: tig-3, 0.6 µM; outline: as §6
TIG-3 [16] = test: Induction of oxidative stress in human TIG3 cells assessed as increase in p53 expression level at 0.6 uM by immunoblot analysis; format: cell-based; conditions: tig-3, 0.6 µM; outline: as §6
TIG-3 [17] = test: Induction of apoptosis in human TIG3 cells assessed as decrease in Bcl2 levels at 0.3 to 3 uM by immunoblot analysis; format: cell-based; conditions: tig-3, 3 µM
Outline: (§7)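 TIG-3 cells treated with compound without added stress. Lysed in NP40 buffer; 10−20 μg protein immunoblotted for Bcl-2 and Bax. Band intensities quantified from three independent sets.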

TIG-3 [18] = test: Induction of apoptosis in human TIG3 cells assessed as increase in Bax levels at 0.3 to 3 uM by immunoblot analysis; format: cell-based; conditions: tig-3, 3 µM; outline: as §7
TIG-3 [19] = test: Cytoprotective activity against H2O2-induced oxidative stress in human TIG3 cells assessed as increase in cell survival at 3 uM pretreated with H2O2 for 2 hrs followed by compound addition measured after 2 days by crystal violet staining based assay; format: functional
TIG-3 [20] = test: Cytoprotective activity against H2O2-induced oxidative stress in human TIG3 cells assessed as decrease in p53 level pretreated with H2O2 for 2 hrs followed by compound addition by immuno fluorescence staining based assay; format: functional, cell-based
TIG-3 [21] = test: Cytoprotective activity against H2O2-induced oxidative stress in human TIG3 cells assessed as decrease in CARF level pretreated with H2O2 for 2 hrs followed by compound addition by immuno fluorescence staining based assay; format: functional, cell-based
TIG-3 [22] = test: Cytoprotective activity against UV irradiation-induced stress in human TIG3 cells assessed as decrease in p53 level irradiated with 50 mJ/cm2 of UV radiations followed by compound addition by immuno fluorescence staining based assay; format: functional, cell-based
TIG-3 [23] = test: Cytoprotective activity against UV irradiation-induced stress in human TIG3 cells assessed as decrease in CARF level irradiated with 50 mJ/cm2 of UV radiations followed by compound addition by immuno fluorescence staining based assay; format: functional, cell-based
[24] = molecular target: RAC-alpha serine/threonine-protein kinase (Homo sapiens) (UniProt P31749); test: Induction of Akt phosphorylation at Ser473 residues in H2O2 treated human TIG3 cells at 0.3 uM pretreated with H2O2 for 2 hrs followed by compound addition by immunoblot analysis; outline: as §1
Chain of RAC-alpha serine/threonine-protein kinase (Homo sapiens) (P31749 whole entry): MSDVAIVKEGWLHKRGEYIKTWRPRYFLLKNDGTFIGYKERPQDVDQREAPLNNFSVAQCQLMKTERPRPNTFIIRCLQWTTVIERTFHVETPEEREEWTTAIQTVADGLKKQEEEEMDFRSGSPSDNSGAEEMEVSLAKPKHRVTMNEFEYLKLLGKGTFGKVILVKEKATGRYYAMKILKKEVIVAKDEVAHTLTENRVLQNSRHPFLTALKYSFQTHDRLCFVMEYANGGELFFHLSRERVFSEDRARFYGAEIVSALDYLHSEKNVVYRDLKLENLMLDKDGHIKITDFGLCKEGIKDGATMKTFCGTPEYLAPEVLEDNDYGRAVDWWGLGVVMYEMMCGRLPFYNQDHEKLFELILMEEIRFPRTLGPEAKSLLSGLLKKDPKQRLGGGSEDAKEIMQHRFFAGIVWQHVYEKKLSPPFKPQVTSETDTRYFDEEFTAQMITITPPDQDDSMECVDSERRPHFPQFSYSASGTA

[25] = molecular target: MAP kinase p38 (Homo sapiens) (UniProt O15264+Q15759+Q16539+P53778); test: Induction of p38 MAPK phosphorylation at Thr180/Tyr182 residues in H2O2 treated human TIG3 cells at 0.3 uM pretreated with H2O2 for 2 hrs followed by compound addition by immunoblot analysis; outline: as §1
[26] = molecular target: Mitogen-activated protein kinase 3 (Homo sapiens) (UniProt P27361); test: Induction of ERK1 phosphorylation at Thr202 residues in H2O2 treated human TIG3 cells at 0.3 uM pretreated with H2O2 for 2 hrs followed by compound addition by immunoblot analysis; outline: as §1
Chain of Mitogen-activated protein kinase 3 (Homo sapiens) (P27361 whole entry): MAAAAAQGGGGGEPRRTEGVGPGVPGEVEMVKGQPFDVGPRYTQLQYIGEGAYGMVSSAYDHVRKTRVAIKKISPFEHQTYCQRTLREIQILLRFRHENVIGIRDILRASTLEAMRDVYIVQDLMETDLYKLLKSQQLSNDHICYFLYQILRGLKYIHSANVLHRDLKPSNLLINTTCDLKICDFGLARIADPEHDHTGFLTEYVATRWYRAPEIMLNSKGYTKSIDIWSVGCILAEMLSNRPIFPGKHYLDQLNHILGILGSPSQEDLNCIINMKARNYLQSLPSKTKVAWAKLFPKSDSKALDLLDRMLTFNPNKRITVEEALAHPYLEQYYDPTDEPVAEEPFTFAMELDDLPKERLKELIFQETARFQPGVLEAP

[27] = molecular target: Mitogen-activated protein kinase 1 (Homo sapiens) (UniProt P28482); test: Induction of ERK2 phosphorylation at Tyr204 residues in H2O2 treated human TIG3 cells at 0.3 uM pretreated with H2O2 for 2 hrs followed by compound addition by immunoblot analysis; outline: as §1
Chain of Mitogen-activated protein kinase 1 (Homo sapiens) (P28482 whole entry): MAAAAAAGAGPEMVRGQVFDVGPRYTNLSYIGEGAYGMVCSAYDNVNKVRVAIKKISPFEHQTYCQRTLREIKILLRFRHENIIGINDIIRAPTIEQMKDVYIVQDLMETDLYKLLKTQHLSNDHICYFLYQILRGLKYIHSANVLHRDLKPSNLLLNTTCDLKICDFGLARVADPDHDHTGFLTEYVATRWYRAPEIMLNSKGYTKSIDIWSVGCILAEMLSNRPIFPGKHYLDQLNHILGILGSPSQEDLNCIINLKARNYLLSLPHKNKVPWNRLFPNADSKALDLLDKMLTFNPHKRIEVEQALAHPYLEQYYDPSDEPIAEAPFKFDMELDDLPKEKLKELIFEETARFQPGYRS

[28] = molecular target: RAC-alpha serine/threonine-protein kinase (Homo sapiens) (UniProt P31749); test: Induction of AKT-mediated beta-catenin expression level in H2O2 treated human TIG3 cells at 0.3 uM pretreated with H2O2 for 2 hrs followed by compound addition by immunoblot analysis; outline: as §1
Homo sapiens = species on record: Homo sapiens; test: Induction of AKT/p38/p44 MAPK-mediated survivin expression level in H2O2 treated human TIG3 cells at 0.3 uM pretreated with H2O2 for 2 hrs followed by compound addition by immunoblot analysis; outline: as §1
TIG-3 [29] = test: Cytoprotective activity against H2O2-induced oxidative stress in human TIG3 cells assessed as increase in Bcl2 level at 0.3 uM pretreated with H2O2 for 2 hrs followed by compound addition by immunoblot analysis; format: functional, cell-based; outline: as §1

For `CC1=C(CO)C(=O)O[C@@H]([C@@H](C)[C@H]2CC[C@H]3[C@@H]4C[C@H]5O[C@]56[C@@H](O)C=CC(=O)[C@]6(C)[C@H]4CC[C@]23C)C1` [WITHAFERIN A], the Activity (TIG-3 [1]) was “inactive”, the Activity (TIG-3 [2]) was 90% and the Activity (WI-38 [3]) was 90%. The Activity (TIG-3 [4]) was “Toxic”, the Activity (WI-38 [5]) was “Toxic” and the Activity (TIG-3 [6]) was “Toxic”. The Activity (TIG-3 [7]) was “Toxic”, the Activity (TIG-3 [8]) was “Toxic” and the Activity (TIG-3 [9]) was “Toxic”. The Activity (TIG-3 [10]) was “Toxic”, the Activity (TIG-3 [11]) was “Toxic” and the Activity (TIG-3 [12]) was “Toxic”. For the same molecule, the Activity (TIG-3 [13]) was “Toxic”, the Activity (TIG-3 [14]) was “Toxic” and the Activity (TIG-3 [15]) was “Toxic”. The Activity (TIG-3 [16]) was “Toxic”, the Activity (TIG-3 [17]) was “Toxic” and the Activity (TIG-3 [18]) was “Toxic”. The Activity (TIG-3 [19]) was “inactive”, the Activity (TIG-3 [20]) was “inactive” and the Activity (TIG-3 [21]) was “inactive”. The Activity (TIG-3 [22]) was “inactive”, the Activity (TIG-3 [23]) was “inactive” and the Activity [24] was “Active”. The Activity [25] was “Active”, the Activity [26] was “Active” and the Activity [27] was “Active”. For the same molecule, the Activity [28] was “Active”, the Activity (Homo sapiens) was “Active” and the Activity (TIG-3 [29]) was “inactive”.

Source: ChEMBL document CHEMBL4138133, “2,3-Dihydro-3β-methoxy Withaferin-A Protects Normal Cells against Stress: Molecular Evidence of Its Potent Cytoprotective Activity” (J Nat Prod, 2017)
